B1: tRNA (parent)
chain: GUUCCGUUGGCGUAAUGGUAACGCGUCUCCCUCCUAAGGAGAAGACUGCGGGUUCGAGUCCCGUACGGAACG

167 variants from the RNAGym collection of RNA variant scans (doi:10.1126/science.aae0568) can be followed below.

Variants at the floor of the assay were thinned out.

Variants of B1 are the subject of this series. Briefly: yeast fitness relative to wild type (ratio to wild type); higher = fitter; tRNA-Arg(CCU), competitive growth, 37 C, YPD. The method in brief: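 Gene amplicons from the start population and from each of six end populations were read by 100-nucleotide paired-end sequencing. Those end populations came from pooled Saccharomyces cerevisiae strains carrying tRNA-Arg(CCU) gene variants at the native locus, competed in YPD at 37°C for 24 hours. Fitness relative to wild type was worked out from changes in genotype frequencies. Genotypes needed ≥ 100 starting reads, and estimates < 0.5 were set to 0.5.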
For G41C G48C A69C, the yeast fitness was 0.606. Take G9C U19C A40U A57U: the yeast fitness was ≤ 0.5. Turning to G25A U26A C31U G38A A42G A43U G67C, the yeast fitness worked out at 0.613. The same measure for C4U C11A A65C: 0.538.

For U28A C29G C31U G68A, the yeast fitness was determined as 0.547.

On to C24U G48A G63C, for which the yeast fitness came to 0.768. Regarding U7G C29A A69G, the yeast fitness was ≤ 0.5.

G41C G51C: the yeast fitness turned out to be 0.52.

As to C29A G58C G67A, the yeast fitness was 0.589. As for C11A A15G A40G, the yeast fitness amounted to 0.824. As for G6A U7A, the figure is 0.749; as for C22U C30G G51C G56U, ≤ 0.5. For C34U C49G G52C C55U C62G, the yeast fitness was 0.75.

On to A20U U64G, for which the yeast fitness was found to be 0.725. The same measure for C30A A40C C46U C60U C66U: ≤ 0.5. As for U13G C22G C27A C61U, the figure is ≤ 0.5.

On to C11A G56A C66G, for which the yeast fitness was 0.533.

Take U28A C34U A40U A45U C66U: the yeast fitness is ≤ 0.5. As for U3G C5A G63A, the yeast fitness is ≤ 0.5. Take C29U C33G A69U: the yeast fitness is ≤ 0.5.

Consider C27U C31U G48A, for which the yeast fitness came to 1. As for C4G U53A G63C, the figure is ≤ 0.5; as for A21G C29G G58C A70C, ≤ 0.5. On to U35C C46A C49A, for which the yeast fitness was ≤ 0.5.

On to C24U G25C C30G G50C G56A C66U, for which the yeast fitness is ≤ 0.5.

Turning to C5U U53G, the yeast fitness came out at 0.617. As for U13A G48C C55G C66A, the figure is 0.584; as for G25A A36U A45C U54A, ≤ 0.5; as for G56A U59C, 1.05.

For the variant C4G A21G A36U, the yeast fitness is ≤ 0.5. As to U2A C5A G68C, the yeast fitness is ≤ 0.5. Turning to C34G G38C, the yeast fitness stood at 0.587. Turning to C11U C31G C34G A43U G68C A69G, the yeast fitness amounted to 0.532. As for G6A C11U C34G, the figure is 0.567; as for A14U C30U C60A C66U, 0.618.

As for G9C C49U A57G, the yeast fitness is 0.615. As for G25C G39A, the figure is 0.787; as for U8C C27G, 0.647; as for C4A U35A A37U G67U, ≤ 0.5. Regarding G18A C31A G56C A69C, the yeast fitness is ≤ 0.5. With G23C G51A C61G A69U, the yeast fitness is ≤ 0.5. As for A43U G48A U64C, the figure is 0.751. The same measure for G10A A14U A20G U26G C31G C34G A42U A43C G50C: ≤ 0.5; for C4G G10A U13A U26G C27G C29U C33U U53C C61U: ≤ 0.5. With G10C A14U U32C C62U, the yeast fitness is ≤ 0.5. As for U8A G18C C27U A65C, the figure is ≤ 0.5. As for A20U A37C U53A, the figure is 0.682; as for C22G C61U, 0.841; as for A14C C34G A57U, 0.518. For the variant A14G G41C C55A, the yeast fitness was ≤ 0.5.

For the variant C5U C27G U28A C30G C31U G67A, the yeast fitness is ≤ 0.5. With A14U G41C C49U A65U, the yeast fitness was ≤ 0.5. C24U G44A C49A U59A: the yeast fitness amounted to 0.528. For U3A C5A G6C C11U A15G U16A U26G C60G C61U, the yeast fitness was ≤ 0.5. As for G10A U59C, the figure is 0.721; as for A36G A70C, 1.02. In the case of G58A C60U C62A, the yeast fitness came out at 0.552. Turning to C11A C24U G48A, the yeast fitness was ≤ 0.5.

With C34U G39C G50A, the yeast fitness worked out at 0.557. As to A15C C30G U32C C34U C66U A70C, the yeast fitness is ≤ 0.5. Regarding U26C A36C, the yeast fitness was 0.559. As for A21U C29G, the figure is 0.561; as for G25A C29U C66U, 0.747.

For U8G C55A C66U, the yeast fitness is ≤ 0.5. The same measure for U3A U53C U54C: ≤ 0.5.

For C22A G23C A36C C60G A65C, the yeast fitness is ≤ 0.5. C33A C46U U59C G67A G68C: the yeast fitness was ≤ 0.5. As for U35C A43G, the figure is 0.783. As for U26G A36U, the figure is 0.714; as for G6C U8C A42G, 0.575.

With U3C U8G A20G C24G, the yeast fitness is ≤ 0.5. Consider C11A C24G C30G, for which the yeast fitness came out at 0.599.

A20C C24U A57G C61U: the yeast fitness came out at 0.617. As for C27U A36C U54A C62U, the figure is ≤ 0.5; as for C4A C27A G38A, 0.513. As for U7G G25C C60A, the figure is 0.623. A43U C49G C61U: the yeast fitness is ≤ 0.5. The same measure for U35A A57U C66G: ≤ 0.5; for C5U A65C G68A: 0.681; for U19C C46U A69U: 0.804. As for C24G G50A, the figure is 0.616.

For A42G C66A, the yeast fitness came out at 0.599. Regarding C22G C49A, the yeast fitness amounted to 0.682. Turning to G23C A36C A45C G58A G68C, the yeast fitness was ≤ 0.5. For A15U A45U C46G, the yeast fitness is ≤ 0.5.

With C30A C55U C62G, the yeast fitness was 0.508. As for G12A C24A U26G A43C C62G G63A C66G A69G, the figure is ≤ 0.5; as for U13C G18A A43U, 0.627. On to G10C C66G, for which the yeast fitness is 0.515. The same measure for G23A C34A A43U U47C: 0.577. Regarding U13A C55U A69C, the yeast fitness came to 0.599. As for U8C G18C A20U C49G, the figure is ≤ 0.5. Consider A20C G41A, for which the yeast fitness is 0.779.

Regarding C11G A15U, the yeast fitness turned out to be 0.594.

On to U3G U8C C24A C30U, for which the yeast fitness was ≤ 0.5. The same measure for C5G G10C A43U U54C: ≤ 0.5.

As to G9C C11U C31A A40C A43U A65G C66G, the yeast fitness is ≤ 0.5. The same measure for C49U U64A A69U: 0.558; for U7A U8A G10C C27G C34G A43G C55U: ≤ 0.5; for A20G A40C A42U A43C G48A C66U: 0.532. The same measure for C55A C62A: 0.518; for C11A C34U U53C A69C: ≤ 0.5; for U19C C31A G50U C62G: ≤ 0.5. On to A43U G67C, for which the yeast fitness stood at 0.778. Consider C29U C46U, for which the yeast fitness turned out to be 0.929. Take C5U G52C C66U: the yeast fitness is 0.57. Regarding A15U A40G, the yeast fitness was determined as 0.598. Regarding C5U C11G A14G C29G, the yeast fitness is ≤ 0.5. The same measure for A20G C34A A57U: ≤ 0.5; for C5A U8C: 0.929. The same measure for U2G A43C: 1.07. Turning to C11G C22G C27G C62U, the yeast fitness worked out at 0.578. As for C29G C33U G50A A70C, the figure is ≤ 0.5; as for G10A G17C C30G C33G A45U G52A A70U, ≤ 0.5; as for C11G U13C A37U, ≤ 0.5. The same measure for U13A C61G G68C: ≤ 0.5; for A14U C46A C66U: ≤ 0.5; for A40G C55A C61U: ≤ 0.5.

Regarding C24A U26A C31A C55A U64C, the yeast fitness is ≤ 0.5. For G12A A43G G48C, the yeast fitness amounted to 0.568.

U2C G23C C31G C33U A42G G52C A70G: the yeast fitness is ≤ 0.5. Take C11G A15G C33G A37G U54A: the yeast fitness was ≤ 0.5.

As for U2G C24A, the yeast fitness came to 0.82. As for A20G A43G U47G G67C, the yeast fitness is ≤ 0.5. The same measure for G12A C49U C62A: 0.625; for U13A U32C G67A A70G: 0.547. For the variant C11A A21G C55G C62A, the yeast fitness is ≤ 0.5. As for G6A A45C C55G C61U, the figure is ≤ 0.5; as for A20U C31U C62U, 0.826. Regarding C11U C29U A57U C61U, the yeast fitness is ≤ 0.5. The same measure for C11G C27U U47A G52C: ≤ 0.5. The same measure for U8G G12A A37C A43U C66A A70C: 0.597; for C24U G67C: 0.698; for U13A G41A: 0.714.

As to C5G A15G A21G G25C C33U, the yeast fitness was ≤ 0.5. As for C29U G48A G56C C61U, the figure is ≤ 0.5; as for G10A G17A U19A C29U C66U, ≤ 0.5. As for C31U U54C U59C, the figure is 0.562; as for A15C C62U, 0.755. In the case of C49U U54A C55G, the yeast fitness was ≤ 0.5. As for G9A U19A U26A C34U, the figure is ≤ 0.5; as for A15G A42C, 0.863; as for C11U U19A A37C A40C G63A, ≤ 0.5. As for U8C A43C C49G, the figure is 0.597; as for A43U G48C U54C C60A U64A, ≤ 0.5. Consider G6A G12C C27A A37G C49U, for which the yeast fitness was ≤ 0.5. As to C30U A43U U64C, the yeast fitness is 0.707. As for U28C U54G A57C C62U, the yeast fitness is ≤ 0.5. The same measure for U3C G12A A45U C55U: ≤ 0.5. Take C4A C34G G38C A70G: the yeast fitness was ≤ 0.5. Consider U3A G51A A65G A69U, for which the yeast fitness was 1.03. Take G10C G23A: the yeast fitness is 0.57. As for G18A C30U U47G, the yeast fitness is ≤ 0.5.

C5A A15G C33A C61U G67A: the yeast fitness is ≤ 0.5. As for C5G G6C A15G C62U A65C, the figure is 0.6; as for A21U A57C G58A A70C, ≤ 0.5; as for A42U G51A C60G G63A, ≤ 0.5. A37C G48C: the yeast fitness was 0.751. The same measure for U19A A36U G50U C61U: ≤ 0.5. The same measure for A21U G67A: 0.818; for C5G C11A U16A A21U G67A: ≤ 0.5; for C24G U32G A36G C60A A65U: ≤ 0.5. Take C22A C27U G56A A57C: the yeast fitness is ≤ 0.5. As for U3A C5U A14G C34G A43C, the figure is ≤ 0.5. The same measure for C22U U28C C29G C33A C62U G63A U64A: ≤ 0.5; for A69U A70U: 1.03. Regarding U2A C27A C34U, the yeast fitness is ≤ 0.5.
